Data set [1] in a line: folding enthalpy; higher = less favourable; fluorescence melt of hairpins on a sequencing array, two-state fit. The conditions noted are these: sodium 0.088 M. The method, boiled down: (§1)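 Bootstrapped two-state fits yielded melting temperature and folding enthalpy for library hairpins. Cy3 fluorescence, with annealed Cy3 and quencher oligos, was imaged on a sequenced MiSeq flow cell in 50 mM Na-HEPES pH 8.0, 25 mM NaCl in 2.5 °C steps up to 60 °C, and normalised to pre-quench Cy3 and to control constructs. Four replicates were combined by inverse variance, and fitted temperatures were raised by 9.35 °C to match UV melts.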

Data set [2] is described as follows: melting temperature; fluorescence melt of hairpins on a sequencing array, two-state fit, raised by 9.35 °C to match UV melts. Particulars: sodium 0.088 M. The method, boiled down:
as §1

We go through 73 sequences from the array DNA melting data of Ke et al. (doi:10.1101/2024.01.08.574731).

With GTGTCTCGAAAGAGTCAC (((.(((....))).))), in data set [1], the folding enthalpy is -39.3 kcal/mol. Moreover, the Tm in data set [2] is 49.4 °C.
For GTGTCTGGAAACAGATAC ((.((((....)))).)), the folding enthalpy in data set [1] was -37.9 kcal/mol. Moreover, the Tm in data set [2] was 46.1 °C.
On to GTGTGACGAAAGTCCAC (((.(((....)))))), for which the folding enthalpy in data set [1] was -40.2 kcal/mol. Further, the Tm in data set [2] was 52.3 °C.
For GTGTGAGGAAACTCACAC (((((((....))))))) the same measures were -49.1 kcal/mol and 63.4 °C.
For the sequence GTGTGATCGAAAGATCAC (((..(((....)))))), the folding enthalpy in data set [1] was -14 kcal/mol. Besides, in data set [2], the Tm was determined as 66.7 °C.
For GTGTGCCGAAAGGCCAC (((.(((....)))))) the same measures were -20.6 kcal/mol and 63.8 °C.
Take GTGTGCGAAAGCAACCAC ((((((....)))..))): in data set [1], the folding enthalpy is -14.3 kcal/mol. Further, in data set [2], the Tm was 38.8 °C.
Take GTGTGCGAAAGCAGCCAC ((((((....)))..))): in data set [1], the folding enthalpy was -13.4 kcal/mol. In data set [2], the Tm came out at 36.1 °C.
As to GTGTGCGAAAGCATCCAC ((((((....)))..))), in data set [1], the folding enthalpy was -11 kcal/mol. For the same sequence, the Tm in data set [2] amounted to 33.9 °C.
On to GTGTGCGGAAACGCGTAC ((..(((....)))..)), for which the folding enthalpy in data set [1] was -16.3 kcal/mol. The Tm in data set [2] is 43.7 °C.
Consider GTGTGCGGAAACGTACAC ((((.((....)).)))), for which, in data set [1], the folding enthalpy was -40.2 kcal/mol. For the same sequence, in data set [2], the Tm was found to be 56.2 °C.
With GTGTGCGGAAACGTACGC (.((.((....)).)).), the folding enthalpy in data set [1] is -27.3 kcal/mol. Moreover, the Tm in data set [2] was determined as 48 °C.
For GTGTGGCGAAAGCCCAC (((.(((....)))))), the folding enthalpy in data set [1] is -18.6 kcal/mol. For the same sequence, the Tm in data set [2] worked out at 63 °C.
Consider GTGTGGGGAAACCCGTAC ((..(((....)))..)), for which the folding enthalpy in data set [1] is -20.8 kcal/mol. The Tm in data set [2] was determined as 33.5 °C.
GTGTGGGGAAACTCACAC (((((.(....).))))): the folding enthalpy in data set [1] was -36.3 kcal/mol. The Tm in data set [2] is 52.3 °C.
On to GTGTGGGGAAACTCACGC (.(((.(....).))).), for which, in data set [1], the folding enthalpy was -28 kcal/mol. Moreover, the Tm in data set [2] is 44.7 °C.
As for GTGTGGGGAAACTCGCAC (((.(.(....).).))), the folding enthalpy in data set [1] is -29.9 kcal/mol. Also, in data set [2], the Tm worked out at 42.8 °C.
For GTGTGTCGAAAGACCAC (((.(((....)))))) the same measures were -28.9 kcal/mol and 54.5 °C.
Regarding GTGTTACGAAAGTACAC (((.(((....)))))), in data set [1], the folding enthalpy was -27 kcal/mol. Moreover, the Tm in data set [2] worked out at 47.9 °C.
GTGTTCGAAAGAACACAC ((((((....)))..))): the folding enthalpy in data set [1] is -11.8 kcal/mol. Moreover, the Tm in data set [2] came to 65 °C.
GTGTTCGAAAGAAGACAC ((((((....)))..))): the folding enthalpy in data set [1] was -20.8 kcal/mol. Further, in data set [2], the Tm is 37.9 °C.
Turning to GTGTTCGAAAGAATCAC ((((((....))).))), the folding enthalpy in data set [1] is -28.2 kcal/mol. The Tm in data set [2] worked out at 41.5 °C.
In the case of GTGTTGCGAAAGCAGCAC (((.(((....))).))), in data set [1], the folding enthalpy is -30.2 kcal/mol. Moreover, the Tm in data set [2] was determined as 64.3 °C.
Regarding GTGTTGGGAAACCAGCAC (((.(((....))).))), the folding enthalpy in data set [1] was -43.9 kcal/mol. Also, the Tm in data set [2] was 51.4 °C.
GTGTTGGGAAACCGATAC ((.(.((....)).).)): the folding enthalpy in data set [1] was -18.3 kcal/mol. In addition, the Tm in data set [2] was determined as 33.3 °C.
For GTGTTTACGAAAGTACAC (((..(((....)))))) the same measures were -25 kcal/mol and 36.7 °C.
Consider GTGTTTCCGAAAGGACAC (((..(((....)))))), for which the folding enthalpy in data set [1] is -23.4 kcal/mol. Further, in data set [2], the Tm is 43.4 °C.
Take GTGTTTGAAAAAACAC ((((((....)))))): the folding enthalpy in data set [1] is -38.4 kcal/mol. Moreover, the Tm in data set [2] came out at 52.9 °C.
In the case of GTGTTTGGAAACAAATAC ((.((((....)))).)), in data set [1], the folding enthalpy was -29 kcal/mol. Further, in data set [2], the Tm was determined as 41.2 °C.
For GTGTTTGGAAACAAGCAC (((.(((....))).))) the same measures were -30.5 kcal/mol and 46.6 °C.
With GTGTTTTCGAAAGAACAC (((..(((....)))))), the folding enthalpy in data set [1] is -32.9 kcal/mol. Besides, the Tm in data set [2] worked out at 38.3 °C.
Taken in the same sequence, the figures for GTTAAAACGAAAGTTAAC (((..(((....)))))) were -16.6 kcal/mol and 26.3 °C.
For GTTAACCGAAAGGTAAC (((.(((....)))))) the same measures were -18.8 kcal/mol and 40.8 °C.
As to GTTAACGAAAGTTAAC ((((((....)))))), the folding enthalpy in data set [1] is -28.9 kcal/mol. Also, the Tm in data set [2] was 56 °C.
In the case of GTTAAGGCGAAAGCCAAC (((..(((....)))))), the folding enthalpy in data set [1] is -11 kcal/mol. The Tm in data set [2] was 32.8 °C.
As for GTTAATGAAAATTAAC ((((((....)))))), in data set [1], the folding enthalpy is -25.9 kcal/mol. Besides, the Tm in data set [2] turned out to be 40.1 °C.
For GTTAATGGAAACATTAAC (((((((....))))))) the same measures were -37.7 kcal/mol and 49.4 °C.
Taken in the same sequence, the figures for GTTACACCGAAAGGTAAC (((..(((....)))))) were -15.8 kcal/mol and 31.8 °C.
For GTTACACGAAAGTGAAC (((.(((....)))))) the same measures were -15.8 kcal/mol and 36.7 °C.
Take GTTACACGAAAGTGCAAC (((.(((....))).))): the folding enthalpy in data set [1] is -23.6 kcal/mol. Moreover, in data set [2], the Tm turned out to be 44.7 °C.
Regarding GTTACAGAAATGTAAC ((((((....)))))), the folding enthalpy in data set [1] is -33.4 kcal/mol. Also, in data set [2], the Tm is 46.1 °C.
Taken in the same sequence, the figures for GTTACAGGAAACTGTAGC (.(((((....))))).) were -22.6 kcal/mol and 38.9 °C.
Taken in the same sequence, the figures for GTTACAGGAAACTGTGAC ((.((((....)))).)) were -30 kcal/mol and 44.6 °C.
For GTTACCGAAAGGTCAAC ((((((....))).))), in data set [1], the folding enthalpy was -13.4 kcal/mol. Moreover, the Tm in data set [2] came to 32.8 °C.
GTTACCGAAAGGTCGAAC ((((((....)))..))): in data set [1], the folding enthalpy is -9.83 kcal/mol. For the same sequence, in data set [2], the Tm was found to be 28.2 °C.
Taken in the same sequence, the figures for GTTACCGAAAGGTGAAC ((((((....))).))) were -14.8 kcal/mol and 39.9 °C.
Taken in the same sequence, the figures for GTTACCGAAAGGTTGAAC ((((((....)))..))) were -12.8 kcal/mol and 29.2 °C.
For GTTACGGGAAACCGTAAC (((((((....))))))) the same measures were -46 kcal/mol and 60.5 °C.
GTTACGGGAAACTGTAAC (((((.(....).))))): the folding enthalpy in data set [1] is -32.7 kcal/mol. Further, the Tm in data set [2] turned out to be 45.6 °C.
For GTTACGGGAAACTGTGAC ((.((.(....).)).)), the folding enthalpy in data set [1] was -24.5 kcal/mol. The Tm in data set [2] amounted to 32.5 °C.
Consider GTTACTCGAAAGAGAAAC (((.(((....))).))), for which the folding enthalpy in data set [1] is -28.2 kcal/mol. Moreover, the Tm in data set [2] is 41.9 °C.
Take GTTACTGGAAACAGTGAC ((.((((....)))).)): in data set [1], the folding enthalpy was -27.6 kcal/mol. The Tm in data set [2] was 44.9 °C.
For the sequence GTTAGACGAAAGTCGAAC (((.(((....))).))), the folding enthalpy in data set [1] is -23.5 kcal/mol. Further, the Tm in data set [2] turned out to be 52.4 °C.
For the sequence GTTAGAGCGAAAGCTAAC (((..(((....)))))), the folding enthalpy in data set [1] was -14.6 kcal/mol. The Tm in data set [2] stood at 33.1 °C.
On to GTTAGCGAAAGCTAAAAC ((((((....)))..))), for which, in data set [1], the folding enthalpy was -13.2 kcal/mol. Also, the Tm in data set [2] is 33.4 °C.
For GTTAGCGAAAGCTAAC ((((((....)))))), in data set [1], the folding enthalpy is -28.2 kcal/mol. Also, the Tm in data set [2] was found to be 66.4 °C.
As for GTTAGCGGAAACGTTAAC ((((.((....)).)))), the folding enthalpy in data set [1] was -28.8 kcal/mol. Besides, the Tm in data set [2] is 44.2 °C.
As for GTTAGTGGAAACACTAAC (((((((....))))))), the folding enthalpy in data set [1] was -46.1 kcal/mol. The Tm in data set [2] is 54.7 °C.
For the sequence GTTAGTGGAAACATTAAC ((((.((....)).)))), in data set [1], the folding enthalpy was -19.2 kcal/mol. In addition, the Tm in data set [2] is 32.5 °C.
As to GTTATAGCGAAAGCTAAC (((..(((....)))))), in data set [1], the folding enthalpy was -14.3 kcal/mol. Also, the Tm in data set [2] turned out to be 29.9 °C.
On to GTTATCGCGAAAGCGAAC (((..(((....)))))), for which the folding enthalpy in data set [1] was -7.39 kcal/mol. Further, the Tm in data set [2] is 29.8 °C.
On to GTTATCTCGAAAGAGAAC (((..(((....)))))), for which the folding enthalpy in data set [1] was -11.8 kcal/mol. Also, the Tm in data set [2] came out at 29.8 °C.
With GTTATGCCGAAAGGCAAC (((..(((....)))))), in data set [1], the folding enthalpy is -7.54 kcal/mol. The Tm in data set [2] was determined as 33 °C.
For the sequence GTTATGCGAAAGCAAAAC (((.(((....))).))), the folding enthalpy in data set [1] is -21 kcal/mol. In addition, the Tm in data set [2] came to 41.2 °C.
Take GTTATGCGAAAGCACAAC (((.(((....))).))): the folding enthalpy in data set [1] was -20.3 kcal/mol. Further, the Tm in data set [2] was 40.4 °C.
Consider GTTATGGGAAACCATAAC (((((((....))))))), for which the folding enthalpy in data set [1] was -43.7 kcal/mol. In addition, in data set [2], the Tm was 54 °C.
Taken in the same sequence, the figures for GTTATGGGAAACTATAAC (((((.(....).))))) were -23.8 kcal/mol and 34.6 °C.
For GTTCAACGAAAGTTTAAC (((.(((....))).))) the same measures were -22.9 kcal/mol and 35.2 °C.
With GTTCACGAAAGTGAAC ((((((....)))))), in data set [1], the folding enthalpy is -34.7 kcal/mol. In addition, the Tm in data set [2] turned out to be 68.4 °C.
Taken in the same sequence, the figures for GTTCACGAAAGTGCAAC ((((((....))).))) were -16.8 kcal/mol and 37.8 °C.
Regarding GTTCACGAAAGTGGCAAC ((((((....)))..))), in data set [1], the folding enthalpy is -8.43 kcal/mol. Further, the Tm in data set [2] came out at 31.4 °C.
In the case of GTTCACGAAAGTGTAAC ((((((....))).))), the folding enthalpy in data set [1] was -18.8 kcal/mol. Moreover, in data set [2], the Tm amounted to 38.7 °C.
GTTCACGAAAGTGTGAAC ((((((....)))..))): the folding enthalpy in data set [1] is -25.7 kcal/mol. Besides, the Tm in data set [2] is 47.3 °C.
